Assay results: ChEMBL document CHEMBL6083205, “A comprehensive apoptotic assessment of niloticin in cervical cancer cells: a tirucallane-type triterpenoid from Aphanamixis polystachya (Wall.) Parker” (RSC Med Chem, 2024)
Calls of active or inactive are those of the source. No cut-off for these calls is given here.

Assays:
HeLa [1] = assay: Induction of apoptosis in human HeLa cells assessed as proportion of necrotic cells at 11 uM by AnnexinV-FITC/PI staining based FACS analysis (reference value: 3.4%); format: functional
HeLa [2] = assay: Induction of apoptosis in human HeLa cells assessed as proportion of early apoptotic cells at 7 uM by AnnexinV-FITC/PI staining based FACS analysis (reference value: 4.5%); format: functional
HeLa [3] = assay: Induction of apoptosis in human HeLa cells assessed as proportion of late apoptotic cells at 11 uM by AnnexinV-FITC/PI staining based FACS analysis (reference value: 14.5%); format: functional
HeLa [4] = assay: Induction of apoptosis in human HeLa cells assessed as proportion of early apoptotic cells at 11 uM by AnnexinV-FITC/PI staining based FACS analysis (reference value: 4.5%); format: functional
HeLa [5] = assay: Induction of apoptosis in human HeLa cells assessed as proportion of viable cells at 11 uM by AnnexinV-FITC/PI staining based FACS analysis (reference value: 77.7%); format: functional
HeLa [6] = assay: Induction of apoptosis in human HeLa cells assessed as proportion of necrotic cells at 7 uM by AnnexinV-FITC/PI staining based FACS analysis (reference value: 3.4%); format: functional
HeLa [7] = assay: Induction of apoptosis in human HeLa cells assessed as proportion of late apoptotic cells at 7 uM by AnnexinV-FITC/PI staining based FACS analysis (reference value: 14.5%); format: functional
HeLa [8] = assay: Induction of apoptosis in human HeLa cells assessed as proportion of viable cells at 7 uM by AnnexinV-FITC/PI staining based FACS analysis (reference value: 77.7%); format: functional
HeLa [9] = assay: Antiproliferative activity against human HeLa cells assessed as inhibition of cell growth incubated for 24 hrs by MTT assay; format: functional, cell-based
Outline: (§1)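 Cells kept in DMEM with 10% FBS and 1% antibiotic-antimycotic at 37 °C and 5% CO2. Seeded at 8 × 10^3 cells per 100 μL and left 24 h, then exposed 24 h to 5, 10, 20, 50 or 100 μM. MTT at 0.5 mg/mL in HBSS was added for 2–4 h at 37 °C in the dark. Formazan was dissolved in DMSO, A570 was read, and IC50 was derived.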

HeLa [10] = assay: Induction of apoptosis in human HeLa cells assessed as cells with impaired membrane by measuring increase in pink colour intensity at 7 to 11 uM by APOP staining based microscopy; format: functional, cell-based; conditions: dose 7-11 µM
Outline: (§2)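 HeLa exposed to 7 and 11 μM versus untreated control; live/dead staining either with acridine orange–ethidium bromide dual stain (fluorescence, FITC filter) or with APOPercentage dye (pink uptake, brightfield); imaged on inverted microscope.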

A549 = assay: Antiproliferative activity against human A549 cells assessed as inhibition of cell growth incubated for 24 hrs by MTT assay; format: functional, cell-based; conditions: A549, 24 h; outline: as §1
PANC-1 = assay: Antiproliferative activity against human PANC-1 cells assessed as inhibition of cell growth incubated for 24 hrs by MTT assay; format: functional, cell-based; conditions: PANC-1, 24 h; outline: as §1
MDA-MB-231 = assay: Antiproliferative activity against human MDA-MB-231 cells assessed as inhibition of cell growth incubated for 24 hrs by MTT assay; format: functional, cell-based; conditions: MDA-MB-231, 24 h; outline: as §1
SiHa = assay: Antiproliferative activity against human SiHa cells assessed as inhibition of cell growth incubated for 24 hrs by MTT assay; format: functional, cell-based
Outline: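 Cervical squamous carcinoma cells were seeded at 8 × 10^3 cells per 100 μL and incubated 24 h before compound was added (5–100 μM). After 24 h exposure, cells were washed and given 0.5 mg/mL MTT in HBSS for 2–4 h at 37 °C in the dark. Formazan was solubilised in DMSO, absorbance read at 570 nm, and IC50 determined.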

[11] = Cytotoxicity against human MCF-10A cells assessed as inhibition of cell growth incubated for 24 hrs by MTT assay; format: toxicity, cell-based
Outline: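 Non-tumorigenic breast epithelial line grown in MEGM with 5% horse serum at 37 °C and 5% CO2. Plated at 8 × 10^3 cells per well and treated 24 h later for 24 h at 5–100 μM. MTT (0.5 mg/mL in HBSS) was applied for 2–4 h at 37 °C in the dark, then DMSO. Read at 570 nm for IC50.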

HeLa [12] = assay: Induction of apoptosis in human HeLa cells assessed as cells with compromised membrane by measuring increase in red fluorescence intensity at 7 to 11 uM by acridine orange/ethidium bromide dual staining based fluorescence microscopy; format: functional, cell-based; conditions: dose 7-11 µM; outline: as §2
HeLa [13] = assay: Induction of apoptosis in human HeLa cells assessed as fold increase in caspase-3 activation at 7 to 11 uM by fluorometric assay relative to control; format: functional; conditions: dose 7-11 µM
Outline: (§3)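 HeLa seeded at 3 × 10^6 in 6-well plates, treated at 7 and 11 μM; caspase-3, -8 and -9 activity each measured by fluorometric kit per manufacturer's protocol; fluorescence read at ex 400 nm / em 505 nm; fold change versus control; mean ± SD.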

HeLa [14] = assay: Induction of apoptosis in human HeLa cells assessed as increase in caspase-8 activation at 7 to 11 uM by fluorometric assay; format: functional, cell-based; conditions: dose 7-11 µM; outline: as §3
HeLa [15] = assay: Induction of apoptosis in human HeLa cells assessed as increase in caspase-9 activation at 7 to 11 uM by fluorometric assay; format: functional, cell-based; conditions: dose 7-11 µM; outline: as §3
HeLa [16] = assay: Induction of apoptosis in human HeLa cells assessed as increase in number of cells with condensed nucleic acids at 7 to 11 uM incubated for 24 hrs by Hoechst 33342 staining based fluorescence light microscopy; format: functional, cell-based; conditions: dose 7-11 µM
Outline: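 HeLa, 7 × 10^3 cells/well, treated 24 h at 7 and 11 μM; stained with Hoechst 33342 (1 μg mL−1 in PBS); condensed nuclei imaged through DAPI filter on inverted fluorescence microscope.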

HeLa [17] = assay: Induction of apoptosis in human HeLa cells assessed as DNA fragmentation at 7 to 11 uM incubated for 24 hrs by ethidium bromide staining based agarose gel electrophoresis analysis; format: functional, cell-based; conditions: dose 7-11 µM
Outline: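 HeLa treated at 7 and 11 μM; genomic DNA isolated by kit, quantified by nanodrop and normalised; run on 0.8% agarose at 80 V, stained with ethidium bromide; laddering imaged by gel documentation.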

HeLa [18] = assay: Induction of apoptosis in human HeLa cells assessed as DNA fragmentation by measuring CH-deformation with enhanced peak at 1420 to 1440 cm^-1 at 7 to 11 uM incubated for 24 hrs by surface-enhanced Raman spectroscopic analysis; format: functional, cell-based; conditions: dose 7-11 µM
Outline: (§4)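 DNA isolated from control and 7 or 11 μM-treated HeLa, mixed 8:2 with 40–45 nm gold nanoparticles as SERS substrate, 10 min incubation; confocal Raman with 633 nm laser at 5 mW, 600 g/mm grating, 3 cm−1 resolution, 3 accumulations of 5 s integration.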

HeLa [19] = assay: Induction of apoptosis in human HeLa cells assessed as DNA fragmentation by measuring less intense peak for deoxyribose variation (1460-65 cm^-1) at 7 to 11 uM incubated for 24 hrs by surface-enhanced Raman spectroscopic analysis; format: functional, cell-based; conditions: dose 7-11 µM; outline: as §4
HeLa [20] = assay: Induction of cell cycle arrest in human HeLa cells assessed as proportion of cell accumulation at G1 phase at 7 uM by propidium iodide staining based flow cytometry (reference value: 67.7%); format: functional
HeLa [21] = assay: Induction of cell cycle arrest in human HeLa cells assessed as proportion of cell accumulation at S phase at 7 uM by propidium iodide staining based flow cytometry (reference value: 15.9%); format: functional
HeLa [22] = assay: Induction of cell cycle arrest in human HeLa cells assessed as proportion of cell accumulation at G2 phase at 7 uM by propidium iodide staining based flow cytometry (reference value: 8.7%); format: functional
HeLa [23] = assay: Induction of cell cycle arrest in human HeLa cells assessed as proportion of cell accumulation at subG0 phase at 7 uM by propidium iodide staining based flow cytometry (reference value: 7.6%); format: functional
HeLa [24] = assay: Induction of cell cycle arrest in human HeLa cells assessed as proportion of cell accumulation at G1 phase at 11 uM by propidium iodide staining based flow cytometry (reference value: 67.7%); format: functional
HeLa [25] = assay: Induction of cell cycle arrest in human HeLa cells assessed as proportion of cell accumulation at S phase at 11 uM by propidium iodide staining based flow cytometry (reference value: 15.9%); format: functional
HeLa [26] = assay: Induction of cell cycle arrest in human HeLa cells assessed as proportion of cell accumulation at G2 phase at 11 uM by propidium iodide staining based flow cytometry (reference value: 8.7%); format: functional
HeLa [27] = assay: Induction of cell cycle arrest in human HeLa cells assessed as proportion of cell accumulation at subG0 phase at 11 uM by propidium iodide staining based flow cytometry (reference value: 7.6%); format: functional
HeLa [28] = assay: Induction of cell cycle arrest in human HeLa cells assessed as downregulation of Cdk2 protein expression at 7 to 11 uM by western blot analysis; format: functional, cell-based; conditions: dose 7-11 µM
Outline: (§5)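 Protein extracted from treated and untreated HeLa, BCA-quantified and normalised; SDS-PAGE, PVDF transfer, 5% skim milk block; primary antibodies 18 h at 4 °C, HRP secondary; chemiluminescent detection of Cdk-2, cyclin A2, cyclin B1, Cdc-25 with β-actin loading control.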

HeLa [29] = assay: Induction of cell cycle arrest in human HeLa cells assessed as downregulation of Cyclin A2 protein expression at 7 to 11 uM by western blot analysis; format: functional, cell-based; conditions: dose 7-11 µM; outline: as §5
HeLa [30] = assay: Induction of cell cycle arrest in human HeLa cells assessed as downregulation of Cyclin B1 protein expression at 7 to 11 uM by western blot analysis; format: functional, cell-based; conditions: dose 7-11 µM; outline: as §5
HeLa [31] = assay: Induction of cell cycle arrest in human HeLa cells assessed as downregulation of Cdc25 protein expression at 7 to 11 uM by western blot analysis; format: functional, cell-based; conditions: dose 7-11 µM; outline: as §5
HeLa [32] = assay: Induction of mitochondrial membrane potential depolarization in human HeLa cells assessed as increase in JC-1 monomers by measuring increase in green fluorescence intensity at 7 to 11 uM incubated for 24 hrs by JC-1 staining based fluorescence microscopic analysis; format: functional, cell-based; conditions: dose 7-11 µM
Outline: (§6)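 HeLa treated for 24 h, then stained with JC-1 dye; red aggregate and green monomer fluorescence imaged on inverted microscope with FITC filter; aggregate-to-monomer ratio calculated relative to control; mean ± SD; scale bar 50 μm.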

HeLa [33] = assay: Induction of mitochondrial membrane potential depolarization in human HeLa cells assessed as decrease in JC-1 aggregate to monomer ratio at 7 to 11 uM incubated for 24 hrs by JC-1 staining based fluorescence microscopic analysis; format: functional, cell-based; conditions: dose 7-11 µM; outline: as §6
HeLa [34] = assay: Inhibition of colony formation in human HeLa cells assessed as decrease in number of colonies formed at 3 to 6 uM incubated for 9 days by crystal violet staining based microscopic analysis; format: functional, cell-based; conditions: dose 3-6 µM, time 9.0 day
Outline: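 HeLa seeded at 1 × 10^3 cells in 6-well plates; after attachment treated at 3 and 6 μM and grown 9 days at 37 °C; fixed in 70% methanol, stained with 0.3% crystal violet, PBS-washed; colonies imaged and counted by image analysis.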

HeLa [35] = assay: Antimetastatic activity in human HeLa cells assessed as inhibition of cell migration at 3 to 6 uM measured after 24 to 48 hrs by scratch wound assay; format: functional, cell-based; conditions: dose 3-6 µM, time 24-48 hrs
Outline: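 HeLa monolayer formed 24 h after seeding, scratched with a pipette tip and washed with PBS; treated at 3 and 6 μM, untreated cells as control; wound imaged at 0, 24 and 48 h; percentage wound closure/area measured by image analysis.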

HeLa [36] = assay: Antimetastatic activity in human HeLa cells assessed as downregulation of Ki67 expression at 3 to 6 uM incubated for 24 hrs by DAPI staining based immunofluorescence analysis; format: functional, cell-based; conditions: dose 3-6 µM
Outline: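 HeLa, 7 × 10^3 cells/well, treated at two concentrations for 24 h; fixed in 4% paraformaldehyde 15–30 min at 37 °C, permeabilised with 0.1% Triton-X 10 min, blocked in 5% BSA/PBST 1 h; Ki67 primary antibody overnight, then secondary antibody and DAPI counterstain; fluorescence microscopy imaging, fluorescence intensity quantified; mean ± SD.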

C[C@@H](C[C@@H](O)[C@@H]1OC1(C)C)[C@@H]1CC[C@]2(C)C3=CC[C@H]4C(C)(C)C(=O)CC[C@]4(C)[C@H]3CC[C@@]12C
Activity (HeLa [1]): 4.5% | Activity (HeLa [2]): 50.9% | Activity (HeLa [3]): 50.1% | Activity (HeLa [4]): 15.8% | Activity (HeLa [5]): 29.6% | Activity (HeLa [6]): 0.7% | Activity (HeLa [7]): 10.1% | Activity (HeLa [8]): 38.3% | IC50 (HeLa [9]): 11.7 µM | Activity (HeLa [10]): Active | IC50 (A549): 30.6 µM | IC50 (PANC-1): 16.5 µM | IC50 (MDA-MB-231): 23.9 µM | IC50 (SiHa): 16.2 µM | IC50 at 24 h [11]: 83.3 µM | Activity (HeLa [12]): Active | fold change (FC) (HeLa [13]): 3 | Activity (HeLa [14]): Active | Activity (HeLa [15]): Active | Activity (HeLa [16]): Active | Activity (HeLa [17]): Active | Activity (HeLa [18]): Active | Activity (HeLa [19]): Active | Activity (HeLa [20]): 64% | Activity (HeLa [21]): 4.9% | Activity (HeLa [22]): 5.4% | Activity (HeLa [23]): 25.6% | Activity (HeLa [24]): 44.1% | Activity (HeLa [25]): 9.8% | Activity (HeLa [26]): 6.2% | Activity (HeLa [27]): 39.5% | Activity (HeLa [28]): Active | Activity (HeLa [29]): Active | Activity (HeLa [30]): Active | Activity (HeLa [31]): Active | Activity (HeLa [32]): Active | Activity (HeLa [33]): Active | inhibition (HeLa [34]): Dose-dependent-effect | Activity (HeLa [35]): Active | Activity (HeLa [36]): Active
